Screening results as filed in PubChem.
Compounds with a hit are over-represented: about 1.4% of the library has one in this group of screens.
SR-BI DiI inh: mouse SR-BI HDL lipid transfer inhibition; hit rate 0.96% among 320,000; ldlA[mSR-BI] CHO cells, DiI-HDL uptake fluorescence, 3 h; inhibition, % at 12.5 µM;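 active = mean replicate inhibition of at least 70% and a set share of replicates each scoring 70 or more; inconclusive = meets just one of the two criteria; inactive = fails both criteria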;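 note: 0% = median of neutral control wells and 100% = median of positive control wells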
Target sequence (Q61009 whole entry, looked up): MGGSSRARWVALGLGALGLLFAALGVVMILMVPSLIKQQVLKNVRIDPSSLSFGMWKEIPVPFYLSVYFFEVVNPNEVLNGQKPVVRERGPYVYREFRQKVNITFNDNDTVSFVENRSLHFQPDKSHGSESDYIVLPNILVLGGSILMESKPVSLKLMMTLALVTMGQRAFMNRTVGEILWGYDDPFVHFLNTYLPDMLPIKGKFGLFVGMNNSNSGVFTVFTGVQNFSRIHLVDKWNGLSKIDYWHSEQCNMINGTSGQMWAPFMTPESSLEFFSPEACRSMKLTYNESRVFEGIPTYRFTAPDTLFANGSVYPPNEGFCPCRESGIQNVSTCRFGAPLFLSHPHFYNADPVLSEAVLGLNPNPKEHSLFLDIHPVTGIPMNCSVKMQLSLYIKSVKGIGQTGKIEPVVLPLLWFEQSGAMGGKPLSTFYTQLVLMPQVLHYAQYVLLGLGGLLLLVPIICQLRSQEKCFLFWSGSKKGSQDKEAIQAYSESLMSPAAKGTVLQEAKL
PKA-R2B activ: activates the human PKA-R2B holoenzyme complex; activation, % at 11.4 µM; hit rate 0.079% among 340,000; AID 504700; PKA-R2B holoenzyme dissociation, Cy5-IP20 fluorescence polarization; R2B truncated from residue 108, S112A mutant; 0% DMSO only, 100% 113 µM cGMP; P22694+P31323;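 active = activation above a cutoff set at the mean over all compounds plus 3 SD, cut at about 18% in these data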;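 note: higher means more holoenzyme dissociation and a rise in polarization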
SR-BI uptake up: enhances SR-BI lipid uptake from DiI-HDL. CHO ldlA[mSR-BI] cells, DiI-HDL uptake fluorescence, 3 h; 100 = double the neutral-control signal. activation, % at 12.5 µM. hit rate 0.096% among 320,000. AID 504775;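 active = mean replicate activation of at least 60% and every replicate at or above 60%; inconclusive = mean or all-replicate condition met, but not both; inactive = mean below 60% and not all replicates reaching 60%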;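 note: 0% = median plate neutral-control signal and 100% = twice that signal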
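Test system: SR-BI-overexpressing, LDLR-lacking CHO cells; Also added: labelled HDL, 10 µg/mL; Measured by: bottom-read cell fluorescence after medium removal, ex 550/em 595 nm; Timing: 3 h uptake period with compound, 37 °C; Buffer or medium: F12, 0.5% BSA, 25 mM HEPES; Doses: single compound concentration, delivered by pin transfer.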
Vif imaging: blocks HIV Vif function. HEK293T cells, Vif self-association by quenched fluorescence, imaging, 24 h. AID 602346. hit rate 0.35% among 340,000. inhibition, % at 7.49 µM; in the data active = inhibition above about 50%, passing the limit was not always enough; inconclusive = no clear call, values can overlap the other calls; inactive = below about 31%
PKA-R1A activ: activators of PKA-R1A complex. hit rate 0.083% among 340,000. activation, % at 11.4 µM. AID 504707. PKA-R1A dissociation, Cy5-IP20 fluorescence polarization; scaled: DMSO 0%, 113 µM cGMP 100%;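 active = percent activation above the mean of all tested compounds plus 3 SD, cut at about 19% in these data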;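 note: higher means more PKAc released from R1A so a rise in polarization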
* hit, by the source's call; ? = inconclusive; nt = no result shown; ! = not confirmed by another sample.

SMILES | SR-BI DiI inh | PKA-R2B activ | SR-BI uptake up | Vif imaging | PKA-R1A activ
Cc1ccc(C)c(-n2nnc3ccccc3c2=O)c1 | nt | -1.8 | nt | 4.5 | -0.9
CCC(C)n1c(-c2cccs2)nc2nc3ccccc3nc21 (centres undefined) | -13.3 | -7.5 | 13.3 | 68.4* | -14.3
CCCCCn1nc(C(=O)N2CCc3ccccc32)c2ccccc2c1=O | 18.3 | -4.4 | -18.3 | -0.5 | 14.9
COc1ccccc1NC(=O)Cn1c(CCC(=O)O)ccc1-c1ccc(C)cc1 | 1.2 | 1.4 | -1.2 | 8.7 | -6.5
Cc1nc(-c2ccc(NC(=O)c3ccccc3)cc2)cs1 | 23.1 | 2.7 | -23.1 | 17.0 | 6.3
O=C(Nc1ccc(OC(F)(F)F)cc1)c1cnccn1 | 5.5 | -13.1 | -5.5 | 6.2 | 3.8
COC(CNC(=O)C1CCN(C(=O)c2cc3oc(C)cc3n2Cc2c(F)cccc2Cl)CC1)OC | -4.9 | -0.2 | 4.9 | 54.8* | 2.2
COc1ccccc1-c1cc(C(=O)N/N=C/c2ccc(C)s2)c2ccccc2n1 | 77.1* | -0.7 | -77.1 | -6.7 | -5.9
COc1ccc(Cl)cc1/C=C/c1ccc2cccc(O)c2n1 | 83.3* | -7.8 | -83.3 | -4.3 | 2.5
Cc1cccc2cc3c(N)c(C(=O)Nc4ccc(N5CCOCC5)cc4)sc3nc12 | 6.9 | -11.2 | -6.9 | -11.0 | 1.1
COc1ccc(/C=C/C(=O)O)cc1S(=O)(=O)N1CCCc2ccccc21 | -17.9 | -1.2 | 17.9 | 9.2 | -2.1
Cc1cc(=O)[nH]c2cc(O)ccc12 | -41.7 | -1.5 | 41.7 | 2.1 | -0.1
Cc1cc(C)nc(NS(=O)(=O)c2ccc(NS(=O)(=O)c3ccccc3)cc2)n1 | -29.5 | -7.8 | 29.5 | nt | 5.4
O=C(CSc1n[nH]c(=O)n1C1CC1)NCc1ccccc1Cl | -19.3 | 4.8 | 19.3 | -0.9 | 5.1
CCC1=NN(C(=O)c2ccccc2O)C(O)(c2ccccc2)C1 (centres undefined) | 119.5* | -2.4 | -119.5 | -7.6 | -7.7
COc1ccc(NC(=O)C(NC(=O)Cc2cccs2)c2ccccc2)cc1 (centres undefined) | -1.5 | -7.4 | 1.5 | 4.5 | -1.3
COc1ccc(O)c(/C=N/n2c(-c3ccco3)csc2=Nc2cccnc2)c1 | 64.5 | -3.1 | -64.5 | 8.0 | -7.0
COc1ccc(C(=O)N2CCCc3ccccc32)cc1OC | 83.2* | -0.3 | -83.2 | -5.4 | -0.8
C[C@@H]1CN([C@@H](C)CO)C(=O)c2cc(-c3ccncc3)cnc2O[C@H]1CN(C)C(=O)c1cccc(F)c1 | nt | 2.1 | nt | nt | 2.1
C=CCOc1c(Br)cc(/C=N/NC(=O)Cc2ccc(C(F)(F)F)cc2[N+](=O)[O-])cc1OC | 75.1* | 5.0 | -75.1 | -17.8 | -6.1
COc1ccc(/C(C)=N/NC(=O)c2cc(-c3cccnc3)nc3ccccc23)cc1 | -9.5 | 0.9 | 9.5 | 3.5 | -4.3
CCn1c(C)c(C)c2cc(C(=O)NCCN3CCCCCC3)ccc21 | 75.4* | -0.5 | -75.4 | 7.8 | -10.4
C[N+]1(C2CCC3CCCC2C3O)CCCCC1 (centres undefined) | 1.7 | 7.7 | 10.4 | -1.2 | 10.1
CC(=O)Nc1ccc(Sc2ccc([N+](=O)[O-])o2)cc1 | -8.6 | 4.1 | 8.6 | 116.4* | 3.3
Cc1ccc(Oc2cc(C)nc(-c3ccccc3O)n2)cc1 | 29.9 | 4.7 | -29.9 | -7.8 | -1.6
SMILES | SR-BI DiI inh | PKA-R2B activ | SR-BI uptake up | Vif imaging | PKA-R1A activ
O=C(C1CCCCC1)N1CCN(c2ccccc2F)CC1 | -13.0 | 0.6 | 12.9 | -2.8 | -6.7
CCCCC(=O)OCC(=O)c1cc(C)n(-c2c(C)n(C)n(-c3ccccc3)c2=O)c1C | -0.3 | -9.9 | 0.3 | 50.3* | 2.9
COc1ccccc1NC(=O)Nc1nc(CC(=O)Nc2cc(F)ccc2F)cs1 | 96.5* | 0.6 | -96.5 | 2.1 | -2.8
COc1ccccc1NC(=O)Nc1nc(CC(=O)Nc2cccc(F)c2)cs1 | 36.0 | 0.2 | -36.0 | -10.6 | -12.4
CC(=O)N1CCc2c(sc(NC(=O)c3ccc([N+](=O)[O-])o3)c2C#N)C1 | 4.6 | 17.8 | -4.6 | -5.2 | 13.0
O=C(CSc1nnc(-c2ccccc2O)n1Cc1ccccc1)NNC(=O)c1ccccc1O | 87.7* | 3.2 | -87.7 | 2.9 | -17.0
CCOc1ccc(NC(=O)CN(C)C(=O)c2cccnc2Sc2ccc(C)c(C)c2)cc1OCC | 39.8 | -7.2 | -39.8 | nt | -0.2
NC(=NCCCCCCN=C(N)/N=C(\N)Nc1ccc(Cl)cc1)/N=C(\N)Nc1ccc(Cl)cc1 | -92.1 | -2.8 | 92.1*! | 5.8 | 4.1
Cc1ccc(/C=N/NC(=O)c2nnn(-c3nonc3N)c2-c2ccccc2)o1 | 22.4 | -1.4 | -22.4 | -1.8 | -5.1
COc1cc(/C=C/C(=O)O)ccc1S(=O)(=O)N1CCCc2ccccc21 | -21.1 | -11.1 | 21.1 | 96.2* | -12.4
Cc1nc(N2CCCCC2)c2c(C)c(C(=O)Nc3ccc4c(c3)OCCO4)sc2n1 | 77.4* | -9.7 | -77.4 | -2.7 | -10.3
C[C@H]1CN([C@@H](C)CO)S(=O)(=O)c2ccc(-c3ccc(C#N)cc3)cc2O[C@H]1CN(C)C(=O)CN(C)C | nt | nt | nt | 6.4 | nt
Cc1nnc(SCC2=C(C(=O)O)N3C(=O)C(NC(=O)COc4ccccc4)C3SC2)s1 (centres undefined) | -8.4 | 2.9 | 8.4 | -4.4 | 0.5
O=C(COC(=O)C1COc2ccccc2O1)Nc1ccc(Cl)cc1 (centres undefined) | -49.6 | -6.3 | nt | 3.6 | -2.5
Cc1noc(C)c1COc1ccc(C(=O)N2CCN(c3ccccn3)CC2)cc1 | 0.6 | -10.4 | -0.6 | -10.5 | -3.7
COc1ccc(-c2cc(C(=O)N/N=C/c3cc(OC)c(OC)cc3OC)c3ccccc3n2)cc1 | nt | nt | nt | -0.5 | nt
COc1cc(F)ccc1-c1csc(C(C)(O)c2ccccc2)n1 (centres undefined) | nt | nt | nt | -6.0 | nt
C[C@]12CCC(O)CC1=CCC1C2CC[C@]2(C)/C(=N\NC(N)=S)CCC12 (some centres undefined) | 90.4* | 0.2 | -90.4 | 14.3 | 12.7
C=CCn1c(O)c(C2=c3ccccc3=NC2=O)s/c1=N/c1nccs1 | 13.0 | 1.2 | -15.3 | 88.3* | -0.7
CCCOc1ccc(-c2c(C(=O)N/N=C/c3ccc(C)o3)nnn2-c2nonc2N)cc1 | 78.3* | -5.3 | -78.3 | -1.3 | -4.5
C[C@H](CO)N1C[C@H](C)[C@@H](CN(C)S(=O)(=O)c2cccc(F)c2)Oc2ncc(Br)cc2C1=O | nt | -3.5 | nt | 4.8 | -5.2
O=C(NNC1=C(C(=O)C(F)(F)F)CCC1)c1ccccc1O | 150.2* | -9.9 | -150.3 | 0.7 | -11.5
COc1ccc(CSc2nnc(SCc3ccc([N+](=O)[O-])cc3)s2)cc1 | -5.4 | 13.5 | 5.4 | -0.8 | 18.6*
O=C(CN(C(=O)c1ccccc1)C(=O)c1ccccc1)OCc1ccccc1 | 3.3 | 9.4 | -3.3 | 77.5* | 2.1
